From ChEMBL document CHEMBL1156777, “Synthesis and antiprotozoal activity of cationic 1,4-diphenyl-1H-1,2,3-triazoles” (J Med Chem, 2010)

Key:
L6 = experiment: Cytotoxicity against rat L6 cells after 70 hrs by alamar blue assay; assay type: cell-based; conditions: L6, 70 h
Procedure, shortened: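 Cells were exposed to serial dilutions for 70 h at 37 °C, 5% CO₂, then given resazurin for 2–3 h. IC50 came from sigmoidal curves; two independent runs in duplicate. Top concentration was 90 μg/mL, converted to μM by molecular weight.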

[1] = test system: Trypanosoma brucei rhodesiense; experiment: Antitrypanosomal activity against Trypanosoma brucei rhodesiense STIB900 after 70 hrs by alamar blue assay; assay type: functional, organism-based; conditions: STIB900, 70 h
[2] = Selectivity index, ratio of IC50 for rat L6 cells to IC50 for Trypanosoma brucei rhodesiense STIB900; assay type: toxicity, cell-based; conditions: read-out: Ratio IC50
Procedure, shortened: (§1)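 Each index is L6 IC50 divided by parasite IC50. L6 values are from the 70 h resazurin assay. T. b. rhodesiense STIB900 values are from the 70 h resazurin assay. P. falciparum K1 values are from erythrocytic-stage [³H]-hypoxanthine incorporation: 48 h drug exposure, then 24 h with label. L. donovani values are from the 72 h axenic amastigote CellTiter assay.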

Plasmodium falciparum = experiment: Antiplasmodial activity against chloroquine-resistant Plasmodium falciparum K1 infected in human erythrocytes after 48 hrs assessed as [3H]hypoxanthine incorporation by liquid scintillation counting; assay type: functional, organism-based
[3] = Selectivity index, ratio of IC50 for rat L6 cells to IC50 for Plasmodium falciparum K1; assay type: toxicity, cell-based; conditions: read-out: Ratio IC50; procedure, shortened: as §1
Leishmania donovani = experiment: Antileishmanial activity against Leishmania donovani MHOM/SD/62/1S-CL2D; assay type: functional, organism-based
Procedure, shortened: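 Axenic amastigotes (MHOM/SD/62/1S-CL2_D) adapted from promastigotes and grown in amastigote medium at 37 °C. 6 × 10⁴ parasites per well were exposed to 2-fold serial dilutions for 72 h at 37 °C in humidified 5% CO₂. Growth was read with tetrazolium CellTiter reagent as absorbance at 490 nm. IC50 came from a four-parameter dose–response fit; duplicate determinations were averaged.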

Row | SMILES | IC50 (L6) [µM] | IC50 [1] [µM] | selectivity ratio [2] | IC50 (Plasmodium falciparum) [µM] | selectivity ratio [3] | IC50 (Leishmania donovani) [µM]
1 | COc1cc(C(=N)NC(C)C)ccc1-c1cn(-c2ccc(C(=N)NC(C)C)cc2)nn1 | > 166 | 0.201 | > 826 | 0.013 | > 12800 | > 100
2 | COc1cc(C2=NCCN2)ccc1-n1cc(-c2cccc(C3=NCCN3)c2)nn1 | > 173 | 1.87 | > 93 | 0.058 | > 2980 | > 100
3 | CC(C)NC(=N)c1cccc(-c2cn(-c3cccc(C(=N)NC(C)C)c3)nn2)c1 | > 184 | 14.8 | > 12 | 0.118 | > 1560 | > 100
4 | COc1ccc(C2=NCCN2)cc1-n1cc(-c2ccc(C3=NCCN3)cc2)nn1 | > 170 | 0.162 | > 1050 | 0.022 | > 7730 | > 100
5 | N=C(N)c1ccc(-c2cn(-c3ccc(C(=N)N)cc3O)nn2)cc1 | > 216 | 0.501 | > 431 | 0.17 | > 1270 | > 100
6 | CC(C)NC(=N)c1cccc(-c2cn(-c3ccc(C(=N)NC(C)C)cc3O)nn2)c1 | > 187 | 18.7 | > 10 | 1.19 | > 157 | > 100
7 | CC(C)NC(=N)c1ccc(-n2cc(-c3cccc(C(=N)NC(C)C)c3)nn2)cc1 | > 190 | 0.539 | > 353 | 0.038 | > 5000 | > 100
8 | Oc1cc(C2=NCCN2)ccc1-c1cn(-c2cccc(C3=NCCN3)c2)nn1 | > 183 | 0.606 | > 302 | 0.016 | > 11400 | > 100
9 | COc1ccc(C(=N)NC(C)C)cc1-c1cn(-c2cccc(C(=N)NC(C)C)c2)nn1 | > 176 | 1.25 | > 141 | 0.106 | > 1660 | > 100
10 | CC(C)NC(=N)c1cccc(-c2cn(-c3cc(C(=N)NC(C)C)ccc3O)nn2)c1 | > 167 | 13.9 | > 12 | 0.739 | > 226 | > 100
11 | Oc1ccc(C2=NCCN2)cc1-n1cc(-c2cccc(C3=NCCN3)c2)nn1 | > 174 | 102 | > 2 | 0.325 | > 535 | > 100
12 | CC(C)NC(=N)c1ccc(-c2cn(-c3cc(C(=N)NC(C)C)ccc3O)nn2)cc1 | > 170 | 15.1 | > 11 | 5.27 | > 32 | > 100
13 | COc1cc(C(=N)NC(C)C)ccc1-n1cc(-c2ccc(C(=N)NC(C)C)cc2)nn1 | > 164 | 0.328 | > 500 | 0.019 | > 8630 | > 100
14 | COc1ccc(C(=N)NC(C)C)cc1-c1cn(-c2ccc(C(=N)NC(C)C)cc2)nn1 | > 177 | 0.077 | > 2300 | 0.026 | > 6810 | > 100
15 | Oc1ccc(C2=NCCN2)cc1-n1cc(-c2ccc(C3=NCCN3)cc2)nn1 | > 175 | 19.6 | > 9 | 0.885 | > 198 | > 100
16 | CC(C)NC(=N)c1ccc(-c2cn(-c3ccc(C(=N)NC(C)C)cc3O)nn2)cc1 | > 178 | 1.38 | > 129 | 0.8 | > 223 | > 100

Row | SMILES | IC50 (L6) [µM] | IC50 [1] [µM] | selectivity ratio [2] | IC50 (Plasmodium falciparum) [µM] | selectivity ratio [3] | IC50 (Leishmania donovani) [µM]
17 | N=C(N)c1ccc(-c2cn(-c3cc(C(=N)N)ccc3O)nn2)cc1 | > 203 | 6.64 | > 31 | 1.23 | > 165 | > 100
18 | COc1ccc(C(=N)NC(C)C)cc1-n1cc(-c2ccc(C(=N)NC(C)C)cc2)nn1 | > 173 | 0.447 | > 387 | 0.195 | > 887 | > 100
19 | CC(C)NC(=N)c1cccc(-n2cc(-c3cc(C(=N)NC(C)C)ccc3O)nn2)c1 | > 170 | 10.9 | > 16 | 0.229 | > 742 | > 100
20 | c1cc(C2=NCCN2)cc(-c2cn(-c3cccc(C4=NCCN4)c3)nn2)c1 | > 197 | 14.1 | > 14 | 0.365 | > 540 | > 100
21 | COc1ccc(C(=N)N)cc1-c1cn(-c2cccc(C(=N)N)c2)nn1 | > 200 | 1.65 | > 121 | 0.024 | > 8330 | > 100
22 | COc1ccc(C2=NCCN2)cc1-n1cc(-c2cccc(C3=NCCN3)c2)nn1 | > 172 | 7.83 | > 22 | 0.03 | > 5730 | > 100
23 | COc1cc(C2=NCCN2)ccc1-n1cc(-c2ccc(C3=NCCN3)cc2)nn1 | > 176 | 0.675 | > 261 | 0.017 | > 10400 | > 100
24 | c1cc(C2=NCCN2)cc(-n2cc(-c3ccc(C4=NCCN4)cc3)nn2)c1 | 133 | 0.461 | 289 | 0.095 | 1400 | > 100
25 | COc1cc(C2=NCCN2)ccc1-c1cn(-c2ccc(C3=NCCN3)cc2)nn1 | 142 | 0.116 | 1220 | 0.011 | 12900 | > 100
26 | COc1cc(C(=N)NC(C)C)ccc1-n1cc(-c2cccc(C(=N)NC(C)C)c2)nn1 | > 159 | 1.96 | > 81 | 0.055 | > 2890 | > 100
27 | COc1ccc(C(=N)NC(C)C)cc1-n1cc(-c2cccc(C(=N)NC(C)C)c2)nn1 | 131 | 10.1 | 13 | 0.125 | 1050 | > 100
28 | N=C(N)c1cccc(-c2cn(-c3cc(C(=N)N)ccc3O)nn2)c1 | > 209 | 49.6 | > 4 | 8.93 | > 23 | > 100
29 | COc1cc(C2=NCCN2)ccc1-c1cn(-c2cccc(C3=NCCN3)c2)nn1 | > 172 | 4.02 | > 43 | 0.064 | > 2690 | > 100
30 | c1cc(C2=NCCN2)cc(-c2cn(-c3ccc(C4=NCCN4)cc3)nn2)c1 | 127 | 0.2 | 635 | 0.084 | 1510 | > 100
31 | Oc1cc(C2=NCCN2)ccc1-n1cc(-c2cccc(C3=NCCN3)c2)nn1 | > 187 | 11.1 | > 17 | 0.159 | > 1180 | > 100
